In the M2OR odorant receptor database:

tested on: T1, A0A140T8K0; settings: stereoisomer not certain
T1 sequence (whole entry): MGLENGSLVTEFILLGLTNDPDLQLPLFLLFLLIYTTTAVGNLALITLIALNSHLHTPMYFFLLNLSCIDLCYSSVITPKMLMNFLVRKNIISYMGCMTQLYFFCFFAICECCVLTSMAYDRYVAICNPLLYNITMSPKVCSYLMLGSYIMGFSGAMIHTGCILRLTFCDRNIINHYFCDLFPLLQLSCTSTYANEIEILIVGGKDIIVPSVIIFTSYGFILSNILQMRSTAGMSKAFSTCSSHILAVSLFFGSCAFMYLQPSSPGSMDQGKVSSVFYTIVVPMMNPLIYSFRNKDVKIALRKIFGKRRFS
In short: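 Each entry records the cell line, G-protein, co-transfected protein and tags used. Methods varied with the source, often transient luciferase assays in mammalian cell lines. A receptor–molecule pair is called responsive (active) if the original authors judged its signal statistically different from baseline and non-responsive (inactive) otherwise.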

Odorant receptor agonist call, inactive:
C=C(C)C1CCC(C)C(O)C1 (stereo unspecified)
CC(C)=CCCC(C)=CCOC(=O)C(C)C
CSSCc1ccco1
Cc1occc1SSc1ccoc1C
CCN(CC)CC
C=CC(=O)CCCCC
c1ccc2ncccc2c1
CC(=O)C1(C)CC2=C(CCCC2(C)C)CC1C (stereo unspecified)
Cc1ccc(C(C)C)c(O)c1
O=C([O-])CCCCCCCC(=O)[O-].[H+].[H+]
O=C(O)C1CCC1
CCCO
CCc1ccccc1O
CCOC(=O)CC(C)C
OCC=Cc1ccccc1
CC1CCC(C(C)C)C(=O)C1 (stereo unspecified)
CCCCCCCCC=CC=O
O=C([O-])CCCCCCC(=O)[O-].[H+].[H+]
CCC=CCCCCC=O
CCc1ccc(O)cc1
CC(CC=O)CCCC(C)(C)O (stereo unspecified)
CCCC(C)C(=O)OCC (stereo unspecified)
CC1CC=CCCCCCCCCCC(=O)C1 (stereo unspecified)
CSSSC
CCCCCCC(C=O)=Cc1ccccc1
CC(=O)C=CC1=C(C)CCCC1(C)C
CCSCC
CCCCCC(C=O)=Cc1ccccc1
CCCCCCC(C)O (stereo unspecified)
C=C(C)C1CC=C(C)CC1 (stereo unspecified)
CCCCCCC(=O)OCCCC
CC(=O)OCc1ccc2c(c1)OCO2
CC=Cc1ccc(OC)cc1
CCCCCCCCCC=CC=O
O=C(OCc1ccccc1)c1ccccc1O

Odorant receptor agonist call, active:
O=C(O)CCCCCCCCC(=O)O
